Assays:
[1] = Metabolic stability in mouse plasma assessed as parent compound remaining at 5 uM measured after 2 hrs by LC-MS/MS analysis; format: ADME, cell-free; conditions: read-out: Stability
Summary of the method: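 Compounds incubated in human or mouse plasma for 2 h. Percent remaining and percent conversion to the parent were determined.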

[2] = Inhibition of pig liver endoplasmic reticulum alpha glucosidase-1 using 4-methylumbelliferyl-alpha-D-glucoside as substrate measured after 90 mins by fluorescence analysis; design: species or system Sus scrofa
Mus musculus [3] = assay: Prodrug activation in BALB/c mouse assessed as 3-(tert-butyl)-1-cyclohexyl-1-(6-((2R,3R,4R,5S)-3,4,5-trihydroxy-2-(hydroxymethyl)piperidin-1-yl)hexyl)urea Cmax at 100 mg/kg, po administered as single dose by LC-MS/MS analysis; format: organism-based; design: dose 100 mg/kg, route oral; conditions: in vivo
Summary of the method: (§1)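 Male BALB/c mice dosed with the prodrugs or the parent orally (25 or 100 mg/kg) or intravenously (5 mg/kg). The parent compound was quantified in plasma and PK parameters were derived from it. The first sampling point was 5 min post-dose, and prodrugs were tracked up to 4 h.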

[4] = Metabolic stability in pooled mouse liver microsomes assessed as parent compound remaining at 200 uM measured after 60 mins in presence of NADPH and UDPGA by LC-MS/MS analysis; format: ADME, microsome; conditions: read-out: Stability
Summary of the method: (§2)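 Prodrugs or parent incubated in pooled human or mouse liver microsomes for up to 60 min, with or without cofactor. Percent remaining and percent conversion to the parent were measured.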

Mus musculus [5] = assay: Prodrug activation in BALB/c mouse assessed as 3-(tert-butyl)-1-cyclohexyl-1-(6-((2R,3R,4R,5S)-3,4,5-trihydroxy-2-(hydroxymethyl)piperidin-1-yl)hexyl)urea AUC(0 to infinity) at 25 mg/kg, po administered as single dose by LC-MS/MS analysis; format: organism-based; design: dose 25 mg/kg, time infinity, route oral; conditions: in vivo
Mus musculus [6] = assay: Prodrug activation in po dosed BALB/c mouse assessed as 3-(tert-butyl)-1-cyclohexyl-1-(6-((2R,3R,4R,5S)-3,4,5-trihydroxy-2-(hydroxymethyl)piperidin-1-yl)hexyl)urea formation measured up to 4 hrs by LC-MS/MS analysis; format: organism-based; conditions: in vivo; summary of the method: as §1
[7] = Half life in pooled human liver microsomes at 200 uM by LC-MS/MS analysis; format: ADME, microsome; conditions: liver microsomes; summary of the method: as §2
[8] = Apparent permeability of the compound across apical side to basolateral side in human Caco2 cells assessed as drug recovery at 5 uM measured after 2 hrs by LC-MS/MS analysis; format: ADME, cell-based; conditions: Caco-2, read-out: Drug recovery
Mus musculus [9] = assay: Prodrug activation in BALB/c mouse assessed as 3-(tert-butyl)-1-cyclohexyl-1-(6-((2R,3R,4R,5S)-3,4,5-trihydroxy-2-(hydroxymethyl)piperidin-1-yl)hexyl)urea AUC(0 to infinity) at 5 mg/kg, iv as bolus administration by LC-MS/MS analysis; format: organism-based; design: dose 5 mg/kg, route intravenous, time infinity; conditions: in vivo
Mus musculus [10] = assay: Prodrug activation in po dosed BALB/c mouse assessed as 3-(tert-butyl)-1-cyclohexyl-1-(6-((2R,3R,4R,5S)-3,4,5-trihydroxy-2-(hydroxymethyl)piperidin-1-yl)hexyl)urea formation measured after 5 mins by LC-MS/MS analysis; format: organism-based; conditions: in vivo; summary of the method: as §1
Mus musculus [11] = assay: Prodrug activation in BALB/c mouse assessed as 3-(tert-butyl)-1-cyclohexyl-1-(6-((2R,3R,4R,5S)-3,4,5-trihydroxy-2-(hydroxymethyl)piperidin-1-yl)hexyl)urea formation at 100 mg/kg, po administered as single dose measured after 3 hrs by LC-MS/MS analysis; format: organism-based; conditions: in vivo; summary of the method: as §1

Row | Compound | remaining at 2 h, 5 µM [1] [%] | IC50 [2] [µM] | Cmax (Mus musculus [3]) [µg/mL] | remaining at 1 h, 200 µM [4] [%] | AUC (Mus musculus [5]) [ng·mL·h] | Drug metabolism (Mus musculus [6]) | half-life at 200 µM [7] [min] | recovery at 2 h, 5 µM [8] [%] | AUC (Mus musculus [9]) [ng·mL·h] | Drug metabolism (Mus musculus [10]) | Drug metabolism (Mus musculus [11]) [µM]
1 | CC(C)C(=O)OC[C@@H]1[C@@H](OC(=O)C(C)C)[C@H](OC(=O)C(C)C)[C@@H](OC(=O)C(C)C)CN1CCCCCCN(C(=O)NC(C)(C)C)C1CCCCC1 | 0 | > 80 | 0.195 | 5 | 197 | Metabolite_Notdetected | 10 | < 60 | 569 | – | –
2 | CCCC(=O)OC[C@@H]1[C@@H](OC(=O)CCC)[C@H](OC(=O)CCC)[C@@H](OC(=O)CCC)CN1CCCCCCN(C(=O)NC(C)(C)C)C1CCCCC1 | 0 | > 80 | 0.998 | 10 | 529 | – | 14 | < 60 | 2288 | Metabolite_Detected | > 1
3 | CC(=O)OC[C@@H]1[C@@H](OC(C)=O)[C@H](OC(C)=O)[C@@H](OC(C)=O)CN1CCCCCCN(C(=O)NC(C)(C)C)C1CCCCC1 | 0 | > 80 | 1.597 | 0 | 359 | – | 3 | 9 | 368 | Metabolite_Detected | –

From ChEMBL document CHEMBL4041548, “Ester Prodrugs of IHVR-19029 with Enhanced Oral Exposure and Prevention of Gastrointestinal Glucosidase Interaction” (ACS Med Chem Lett, 2017)
